For 17 compounds, Activity results are on record in ChEMBL document CHEMBL1250420, “Identification of chalcones as in vivo liver monofunctional phase II enzymes inducers” (Bioorg Med Chem, 2010).

Calls of active or inactive are those of the source. The calls are words filed in the database; no cut-off is given here.

The test system of one series is HT-29. As to the kind of experiment: Cytotoxicity against human HT-29 cells. The series is classed as functional, cell-based.
In series [1] the test system is Rattus norvegicus. As to the kind of experiment: Induction of quinone reductase activity in rat liver at 15 mg/kg, po qd. The series is classed as functional. An outline of the steps:
(§1)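 Oral dosing for 15 days over 3 weeks, then liver QR read as loss of 600 nm absorbance of DCPIP (80 µM) with 0.2 mM NADH, 5 µM FAD, 25 mM Tris–HCl pH 7.4, 6% BSA, 0.01% Tween 20. Specific activity expressed as % change from basal-diet control, n = 5, means ± SE, Student's t-test.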

In series [2] the test system is Rattus norvegicus. As to the kind of experiment: Induction glutathione-S-transferase activity in rat liver at 15 mg/kg, po qd. The series is classed as functional. An outline of the steps: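 Hepatic GST after oral dosing for 15 days over 3 weeks. Substrates 1 mM CDNB and 1 mM reduced glutathione in 100 mM phosphate buffer pH 6.5; CDNB–GSH conjugate followed at 340 nm. Specific activity given as % change from basal-diet control, n = 5, means ± SE, Student's t-test.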

A further series has as its system MCF7. As to the kind of experiment: Cytotoxicity against human MCF7 cells. The series is classed as functional, cell-based.
The test system of another series is TK-10. As to the kind of experiment: Cytotoxicity against human TK10 cells. The series is classed as functional, cell-based.
In series [3] the test system is Rattus norvegicus. As to the kind of experiment: Induction glutathione-CYP1A1 in rat liver at 15 mg/kg, po qd by EROD assay. The series is classed as functional. An outline of the steps:
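Rat liver CYP1A1 read as EROD activity: fluorescence increase from resorufin released from 7-ethoxyresorufin, in 100 mM phosphate buffer pH 7.6 with 250 µM NADPH. Oral dosing for 15 days over 3 weeks; change in specific activity expressed as % of basal-diet control, n = 5, means ± SE, Student's t-test.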

For series [4], the system named is Rattus norvegicus. As to the kind of experiment: Toxicity in Sprague-Dawley rat assessed as leucocyte level at 10 mg/kg/day, po. The settings on record: in vivo.
For series [5], the system named is Rattus norvegicus. As to the kind of experiment: Toxicity in Sprague-Dawley rat assessed as haemoglobin level at 10 mg/kg/day, po (RVb = 15.1 +/- 4.1 g/L). The settings on record: in vivo.
Series [6] relates to Rattus norvegicus. As to the kind of experiment: Toxicity in Sprague-Dawley rat assessed as change in body weight at 10 mg/kg/day, po. The settings on record: in vivo.
For series [7], the target named is T1, Quinone oxidoreductase (Homo sapiens) (UniProt Q08257).
T1 sequence (whole entry): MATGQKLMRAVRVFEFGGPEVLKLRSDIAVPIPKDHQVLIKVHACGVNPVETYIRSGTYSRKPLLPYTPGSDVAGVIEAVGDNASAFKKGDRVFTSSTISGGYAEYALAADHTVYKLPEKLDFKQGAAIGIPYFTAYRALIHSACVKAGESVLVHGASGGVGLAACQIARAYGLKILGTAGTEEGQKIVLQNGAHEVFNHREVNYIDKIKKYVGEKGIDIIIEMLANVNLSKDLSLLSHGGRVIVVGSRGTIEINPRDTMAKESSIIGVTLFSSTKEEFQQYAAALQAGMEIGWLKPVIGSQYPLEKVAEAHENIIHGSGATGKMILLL
As to the kind of experiment: Induction of quinone reductase activity in human MCF7 cells. The series is classed as cell-based. In short, it runs like this: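 QR induction in MCF-7 tumour cells at 40 µM, a level chosen from a flavone dose–response; result given as ratio of QR specific activity, treated/control.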

The subject of series [8] is Rattus norvegicus. As to the kind of experiment: Induction of quinone reductase activity in rat liver at 22.5 mg/kg, po qd. In kind it is functional. An outline of the steps:
as §1

Series [9] is described as follows: Mutagenic activity in Salmonella typhimurium TA98 assessed as […] increase in number of revertants at 3 ug/plate after 48 hrs by Ames test. The series is classed as toxicity. The settings on record: salmonella enterica subsp. enterica serovar typhimurium. An outline of the steps: (§2)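 TA98 pre-incubation Ames test without listed S9: 50 µL test solution, 500 µL 0.1 M phosphate pH 7.4 and 100 µL bacteria (2 × 10^9/mL), 60 min. Top agar with trace histidine/biotin, then 48 h at 37 °C and revertant count. Doses fall by thirds from the minimum toxic dose; DMSO and 4-NPD (20 µg/plate) controls; two independent experiments, means ± SD.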
A general note: In the Ames test, an excess of revertant colonies over the control signals mutagenicity.

Series [10] deals with Rattus norvegicus. As to the kind of experiment: Induction glutathione-S-transferase activity in rat liver at 15 mg/kg, po qd.
Series [11] is described as follows: Mutagenic activity in Salmonella typhimurium TA98 assessed as […] increase in number of revertants at 8 ug/plate after 48 hrs by Ames test. The series is classed as toxicity. Particulars: salmonella enterica subsp. enterica serovar typhimurium. In short, it runs like this: as §2
Series [12] concerns Rattus norvegicus. As to the kind of experiment: Induction glutathione-CYP1A1 in rat liver at 15 mg/kg, po qd by EROD assay.
The nature of series [13]: Mutagenic activity in Salmonella typhimurium TA98 assessed as […] increase in number of revertants at 225 ug/plate after 48 hrs by Ames test. In kind it is toxicity. The settings on record: salmonella enterica subsp. enterica serovar typhimurium. An outline of the steps: as §2
Series [14] can be described thus: Mutagenic activity in Salmonella typhimurium TA98 assessed as […] increase in number of revertants at 25 ug/plate after 48 hrs by Ames test. In kind it is toxicity. The settings on record: salmonella enterica subsp. enterica serovar typhimurium. An outline of the steps:
as §2

Series [15] in a line: Mutagenic activity in Salmonella typhimurium TA98 assessed as […] increase in number of revertants at 75 ug/plate after 48 hrs by Ames test. Particulars: salmonella enterica subsp. enterica serovar typhimurium. In kind it is toxicity. An outline of the steps:
as §2

In series [16] the test system is Rattus norvegicus. As to the kind of experiment: Toxicity in Sprague-Dawley rat assessed as glutamic-pyruvate level at 10 mg/kg/day, po (RVb = 22.8 +/-13.2 U/L). The settings on record: in vivo.
The subject of series [17] is Rattus norvegicus. As to the kind of experiment: Toxicity in Sprague-Dawley rat assessed as change in body weight at 250 mg/kg, po. In kind it is organism-based. The settings on record: in vivo. Details: dose 250 mg/kg, route oral. In short, it runs like this:
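Healthy female Sprague–Dawley rats (about 200 g, 5–7 per group) given a single oral dose by intragastric syringe, suspended in saline/Tween 80 (4:1); vehicle-treated controls included. Daily weighing and observation for 3 days, then sacrifice with clinical biochemistry, haematology and organ histology.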

The subject of series [18] is Rattus norvegicus. As to the kind of experiment: Toxicity in Sprague-Dawley rat assessed as glutamic-oxalate transaminase level at 10 mg/kg/day, po (RVb = 71.4 +/- 7.8 U/L). The settings on record: in vivo.
Setting [19] is: dose 15.0 mg/kg, in the assay text read “at 15.0 mg/kg” for “at 22.5 mg/kg”.

`COc1ccc(/C=C/C(=O)c2ccccc2)cc1` [4-METHOXY CHALCONE]: the outcome with HT-29 and in the series with TK-10 was Active. Further, the values for the Activity in the series on Rattus norvegicus [1], in the series on Rattus norvegicus [2] and in the series with Rattus norvegicus [3] were 10%, -10% and -30%, respectively. Also, the result in the series with MCF7 was inactive.
In the case of `COc1ccc(C2CC(=O)c3ccccc3O2)cc1` (stereo not given), the outcome in the series with HT-29 was inactive. Moreover, the result in the series on MCF7 and in the series on TK-10 was Active. Further, the Activity in the series on Rattus norvegicus [4] was 8600 µL⁻¹; in the series on Rattus norvegicus [5], 11.3 g/L; with Rattus norvegicus [6], “Non-toxic”.
In the case of `O=C(/C=C/c1ccccn1)c1ccccc1O`, the outcome (in series [7]; in the series on HT-29; in the series on MCF7; with TK-10) was Active. Besides, the Activity with Rattus norvegicus [8] (setting [19]) was determined as 13%; in [9], 13; with Rattus norvegicus [10] it was 20%; in series [11] it was 17; in the series on Rattus norvegicus [12], 10%; in series [13] it was 18. For the same compound, the Activity was 16 in series [14] and 17 in series [15].
Take `COc1ccc(/C=C/C(=O)c2ccccc2O)cc1`: the outcome in the series with HT-29 was inactive. Besides, the Activity is 13.2 U/L with Rattus norvegicus [16]; “Non-toxic” with Rattus norvegicus [17]; 60% in the series with Rattus norvegicus [8] (setting [19]); 52.2 U/L with Rattus norvegicus [18]; -10% in the series on Rattus norvegicus [10]; -40% in the series with Rattus norvegicus [12]. Further, the values for the Activity with Rattus norvegicus [4] and in the series with Rattus norvegicus [5] were 7300 µL⁻¹ and 12.3 g/L, respectively. The result in the series on MCF7 and in the series with TK-10 was Active.
As for `O=c1cc(-c2ccc(Br)cc2)oc2ccccc12`, the outcome with HT-29, with MCF7 and with TK-10 was inactive. Further, the Activity with Rattus norvegicus [1] is 30%; in the series with Rattus norvegicus [6], “Non-toxic”.
`O=C(/C=C/c1cccs1)c1ccccc1O`: the Activity in series [9] was 15; in series [11] it was 16; with Rattus norvegicus [1], 10%; in the series on Rattus norvegicus [2], 10%; in the series on Rattus norvegicus [3], 20%; in series [13], 14. Moreover, the Activity stood at 19 in [14] and 13 in series [15].
`O=C(/C=C/c1ccc2c(c1)OCO2)c1ccccc1O`: the outcome in the series with HT-29, in the series with MCF7 and in the series on TK-10 was inactive. Further, the Activity with Rattus norvegicus [8] (setting [19]) is 30%; with Rattus norvegicus [10], -20%; with Rattus norvegicus [12], -50%.
For `O=c1cc(-c2ccccc2Br)oc2ccccc12`, the outcome in the series on HT-29 and with TK-10 was inactive. For the same compound, the Activity was 45.4 U/L with Rattus norvegicus [16]; 52.9 U/L with Rattus norvegicus [18]; 4500 µL⁻¹ with Rattus norvegicus [4]; 9.6 g/L with Rattus norvegicus [5]; “Non-toxic” in the series with Rattus norvegicus [6]. The result in the series with MCF7 was Active.
Take `CN(C)c1ccc(/C=C/C(=O)c2ccccc2O)cc1`: the result in the series on HT-29, with MCF7 and in the series on TK-10 was inactive. Also, the Activity was 5500 µL⁻¹ in the series on Rattus norvegicus [4], 11.5 g/L in the series on Rattus norvegicus [5] and “Non-toxic” in the series on Rattus norvegicus [6].
`O=C(/C=C/c1ccccc1)c1ccccc1O` [2'-HYDROXYCHALCONE]: the result (in series [7]; in the series with HT-29; with MCF7; in the series on TK-10) was Active. The Activity entry is recorded as “Non-toxic” in the series on Rattus norvegicus [17]; 10% with Rattus norvegicus [8] (dose 22.5 mg/kg); 13 in series [9]; 16 in [11]; 10% with Rattus norvegicus [1]; 30% with Rattus norvegicus [2]. Further, the Activity was -60% with Rattus norvegicus [3]; 14 in [13]; 5200 µL⁻¹ with Rattus norvegicus [4]; 11.3 g/L with Rattus norvegicus [5]; 17 in series [14]; 20 in series [15].
On to `COc1ccc(/C=C/C(=O)c2ccccc2O)cc1OC`, for which the result with HT-29 was inactive. Further, the Activity is 15 U/L in the series with Rattus norvegicus [16]; -20% in the series on Rattus norvegicus [8] (setting [19]); 62.1 U/L with Rattus norvegicus [18]; 9600 µL⁻¹ with Rattus norvegicus [4]; 9.3 g/L with Rattus norvegicus [5]; “Non-toxic” with Rattus norvegicus [6]. The outcome in the series on MCF7 and in the series on TK-10 was Active.
As to `O=C(/C=C/c1ccc(Cl)cc1)c1ccccc1O`, the outcome with HT-29 and in the series on TK-10 was Active. For the same compound, the Activity in the series with Rattus norvegicus [8] (setting [19]) is 20%; in the series with Rattus norvegicus [10], -20%; in the series on Rattus norvegicus [12] it was -10%. Further, the outcome in the series with MCF7 was inactive.
As to `CSc1ccc(/C=C/C(=O)c2ccccc2)cc1`, the outcome with HT-29 and with MCF7 was inactive. Also, the Activity in the series on Rattus norvegicus [1] was 20%; with Rattus norvegicus [2], 30%; in the series on Rattus norvegicus [3], 750%. The result in the series on TK-10 was Active.
`Nc1ccc(/C=C/C(=O)c2ccccc2O)cc1`: the result with HT-29, in the series with MCF7 and with TK-10 was inactive. For the same compound, in the series with Rattus norvegicus [8] (setting [19]), the Activity worked out at 0%.
Turning to `O=C(/C=C/c1ccc(Cl)cc1)c1ccccc1` [4-CHLORO CHALCONE], the result in the series with HT-29 and in the series on TK-10 was Active. The Activity in the series on Rattus norvegicus [1] is 10%; with Rattus norvegicus [2] it was -20%; with Rattus norvegicus [3], 40%. Also, the outcome with MCF7 was inactive.
For `O=c1cc(-c2ccccc2)oc2ccccc12` [FLAVONE], the outcome in the series with HT-29, in the series on MCF7 and with TK-10 was inactive. In the series with Rattus norvegicus [1], the Activity is -30%.
As for `O=C1CC(c2ccccc2Br)Oc2ccccc21` (stereo not given), the outcome in the series with HT-29 and in the series with TK-10 was inactive. Also, the Activity in the series with Rattus norvegicus [1] came to 10%; in the series on Rattus norvegicus [2], 10%; with Rattus norvegicus [3], 30%. For the same compound, the result with MCF7 was Active.
